ChEMBL document CHEMBL1155977, “Design and one-pot synthesis of alpha-aminophosphonates and bis(alpha-aminophosphonates) by iron(III) chloride and cytotoxic activity” (Eur J Med Chem, 2009)

Legend:
[1] = tested on: Jurkat; test: Cytotoxicity against human Jurkat cells assessed as growth inhibition at 100 uM after 48 hrs by MTT assay; type: functional
How it was run: (§1)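 Jurkat and Raji cells in RPMI 1640 with 10% fetal bovine serum, plated at 10⁴ cells/well. Compounds in DMSO diluted into medium, tested at 0.1–100. Exposure 48 h at 37 °C, 5% CO₂. Doxorubicin positive control; 0.6% DMSO negative control. MTT added for a further 4 h; formazan dissolved in 2-propanol/DMSO/HCl (30:20:2); A570. Inhibition percentage taken at the top concentration.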

[2] = tested on: Raji; test: Cytotoxicity against human Raji cells assessed as growth inhibition at 100 uM after 48 hrs by MTT assay; type: functional; how it was run: as §1
[3] = tested on: MCF7; test: Cytotoxicity against human MCF7 cells assessed as growth inhibition at 100 uM after 72 hrs by MTT assay; type: functional; settings: MCF7, 72 h
How it was run: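 MCF-7 cells in RPMI 1640 with 10% fetal bovine serum, plated at 10⁴ cells/well. Compounds in DMSO diluted into medium at 0.1–100 and incubated 72 h at 37 °C, 5% CO₂. Doxorubicin served as positive control and 0.6% DMSO as negative control. MTT for 4 h; formazan dissolved in 2-propanol/DMSO/HCl (30:20:2); read at 570 nm. Inhibition percentage at the highest concentration.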

[4] = tested on: Raji; test: Cytotoxicity against human Raji cells after 48 hrs by MTT assay; type: functional, cell-based
How it was run: (§2)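 Cells were grown in RPMI 1640 with 10% fetal bovine serum and plated at 10⁴ cells/well. Compounds were dissolved in DMSO, diluted in medium, and tested at 0.1, 1, 10, 25, 50, 75 and 100. Incubation was at 37 °C in 5% CO₂ for 48 h (Jurkat, Raji) or 72 h (MCF-7). Controls were doxorubicin (positive) and 0.6% DMSO (negative). MTT was added for a further 4 h, formazan was dissolved in 2-propanol/DMSO/HCl (30:20:2), and absorbance was read at 570 nm.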

[5] = tested on: Jurkat; test: Cytotoxicity against human Jurkat cells after 48 hrs by MTT assay; type: functional, cell-based; how it was run: as §2
[6] = tested on: MCF7; test: Cytotoxicity against human MCF7 cells after 72 hrs by MTT assay; type: functional, cell-based; settings: MCF7, 72 h; how it was run: as §2

SMILES	inhibition at 100 µM [1] [%]	inhibition at 100 µM [2] [%]	inhibition at 100 µM [3] [%]	IC50 [4] [µM]	IC50 [5] [µM]	IC50 [6] [µM]
CCOP(=O)(OCC)C(Nc1ccc(Cc2ccc(NC(c3ccc(N(C)C)cc3)P(=O)(OCC)OCC)cc2)cc1)c1ccc(N(C)C)cc1 (stereo not given)	17.8	0.78	12.7	–	–	–
CCOP(=O)(OCC)C(Nc1ccc(Cc2ccc(NC(c3ccc([N+](=O)[O-])cc3)P(=O)(OCC)OCC)cc2)cc1)c1ccc([N+](=O)[O-])cc1 (stereo not given)	10.7	0	12.2	–	–	–
CCOP(=O)(OCC)C(NCCc1c[nH]c2ccccc12)c1ccc(C(NCCc2c[nH]c3ccccc23)P(=O)(OCC)OCC)cc1 (stereo not given)	68.4	64.8	54.2	45.2	24.3	67.5
CCOP(=O)(OCC)C(Nc1ccc(S(=O)(=O)c2ccc(NC(c3ccc(O)c(OC)c3)P(=O)(OCC)OCC)cc2)cc1)c1ccc(O)c(OC)c1 (stereo not given)	15.6	0	16.6	–	–	–
COc1cccc2c1C(=O)c1c(O)c3c(c(O)c1C2=O)C[C@@](O)(C(=O)CO)C[C@@H]3O[C@H]1C[C@H](N)[C@H](O)[C@H](C)O1 [DOXORUBICIN]	82.3	66.7	65.5	–	–	–
CCOP(=O)(OCC)C(Nc1ccc(C(=O)c2ccc(NC(c3ccccc3)P(=O)(OCC)OCC)cc2)cc1)c1ccccc1 (stereo not given)	15.8	0	10.2	–	–	–
CCOP(=O)(OCC)C(Nc1ccccc1)c1ccc(C(Nc2ccccc2)P(=O)(OCC)OCC)cc1 (stereo not given)	36.8	27.2	25.4	–	–	–
CCOP(=O)(OCC)C(Nc1ccc(Cc2ccc(NC(c3cc(OC)c(OC)c(OC)c3)P(=O)(OCC)OCC)cc2)cc1)c1cc(OC)c(OC)c(OC)c1 (stereo not given)	20.1	0	3.5	–	–	–
CCOP(=O)(OCC)C(Nc1ccc(Oc2ccc(NC(c3ccccc3)P(=O)(OCC)OCC)cc2)cc1)c1ccccc1 (stereo not given)	6.84	0	0	–	–	–
CCOP(=O)(OCC)C(Nc1ccc(Cc2ccc(NC(c3ccccc3)P(=O)(OCC)OCC)cc2)cc1)c1ccccc1 (stereo not given)	28	6.41	13.9	–	–	–
CCOP(=O)(OCC)C(Nc1ccc(Cc2ccc(NC(c3ccc(O)c(OC)c3)P(=O)(OCC)OCC)cc2)cc1)c1ccc(O)c(OC)c1 (stereo not given)	40.1	56.2	29.1	58.6	–	–
CCOP(=O)(OCC)C(Nc1nc2[nH]cnc2c(=O)[nH]1)c1ccc(C(Nc2nc3[nH]cnc3c(=O)[nH]2)P(=O)(OCC)OCC)cc1 (stereo not given)	0	64.8	12.7	–	–	–
